Experimental data from ChEMBL document CHEMBL5230177, “Inactivation of myostatin by photooxygenation using functionalized d-peptides” (RSC Med Chem, 2023).
Active and inactive are the calls of the source. No cut-off for these calls is given here.

Legend:
[1] = tested on: HEK293; assay: Phototoxicity against human HEK293 cells assessed as reduction in cell viability at 3 uM photoirradiated for 30 mins using LED followed by incubation with compound for 24 hrs by WST-1 assay; type: toxicity, cell-based; settings: hek293, 24.5 h, time 1470 min
Outline: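 HEK293 cells grown in DMEM with 10% FBS and non-essential amino acids at 37 °C, 5% CO2, seeded 2.0×10^4 cells/well. After 48 h, medium switched to serum- and phenol red-free DMEM containing 3 μM peptide or methylene blue. Cells irradiated with LED (λmax 730 nm, 30 min), then incubated 24 h. Viability read by WST-1; Student's t-test.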

[2] = molecular target: Growth/differentiation factor 8 (Homo sapiens) (UniProt O14793); assay: Photo-oxygenation of human recombinant Myostatin expressed in Escherichia coli cells assessed as oxygen adduct formation in myostatin peak fragment 79-90 at 3 uM measured after photoirradiation for 30 mins using LED by MALDI-TOF-MS analysis
Outline: (§1)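 Myostatin stock (8 μM in 1 mM HCl) diluted to 1 μM in 10 mM phosphate, pH 7.4. Functionalized peptide (final 3 μM) or methylene blue (final 1 μM) added. Irradiated 30 min with 730 nm LED (14 mW) at room temperature. Then 50 mM DTT reduction (37 °C, 0.5 h), Lys-C digestion (1/20 w/w, 37 °C, 2.5 h), ZipTip desalting, MALDI-TOF MS of fragments.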

[3] = molecular target: T1, Growth/differentiation factor 8 (Homo sapiens, UniProt O14793); assay: Photo-oxygenation mediated inactivation of human recombinant Myostatin expressed in Escherichia coli cells photoirradiated for 30 mins using LED followed by incubation with luciferase reporter transfected HEK293 cells for 4 hrs by luciferase reporter gene assay
T1 sequence (O14793 whole entry): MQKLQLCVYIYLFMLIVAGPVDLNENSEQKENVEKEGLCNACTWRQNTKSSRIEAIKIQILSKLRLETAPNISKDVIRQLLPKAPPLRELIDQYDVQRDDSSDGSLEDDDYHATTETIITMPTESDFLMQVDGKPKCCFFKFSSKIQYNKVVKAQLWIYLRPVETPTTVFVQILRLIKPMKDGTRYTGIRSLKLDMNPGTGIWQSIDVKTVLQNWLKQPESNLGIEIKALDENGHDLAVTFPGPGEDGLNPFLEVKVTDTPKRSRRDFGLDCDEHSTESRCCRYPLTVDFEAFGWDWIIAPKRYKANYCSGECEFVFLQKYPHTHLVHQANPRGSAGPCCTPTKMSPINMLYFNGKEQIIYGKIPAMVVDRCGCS
Outline: (§2)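 Myostatin (1 μM in 10 mM phosphate, pH 7.4, with or without peptide) diluted in serum-free DMEM to 0.6 nM, irradiated at 730 nm for 30 min, then added to HEK293 cells. Cells were transfected 24 h with SBE-luc2P reporter plus TK-Renilla control, then held 8 h in serum/phenol red-free DMEM. Exposure 4 h, PBS wash, dual-luciferase read-out. Triplicate, mean ± s.d. (n = 3), Tukey's test.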

[4] = molecular target: Growth/differentiation factor 8 (Homo sapiens) (UniProt O14793); assay: Photo-oxygenation mediated inactivation of human recombinant Myostatin expressed in Escherichia coli cells assessed as residual activity at 3 nM photoirradiated for 30 mins using LED followed by incubation with luciferase reporter transfected HEK293 cells for 4 hrs by luciferase reporter gene assay; settings: time 4.5 hrs; outline: as §2
[5] = molecular target: Growth/differentiation factor 8 (Homo sapiens) (UniProt O14793); assay: Photo-oxygenation of human recombinant Myostatin expressed in Escherichia coli cells assessed as oxygen adduct formation in myostatin peak fragment 55-78 at 3 uM measured after photoirradiation for 30 mins using LED by MALDI-TOF-MS analysis; outline: as §1
[6] = molecular target: Growth/differentiation factor 8 (Homo sapiens) (UniProt O14793); assay: Photo-oxygenation of human recombinant Myostatin expressed in Escherichia coli cells assessed as oxygen adduct formation in myostatin peak fragment 40-54 at 3 uM measured after photoirradiation for 30 mins using LED by MALDI-TOF-MS analysis; outline: as §1
[7] = tested on: trypsin (Sus scrofa); assay: Stability of the compound assessed as trypsin (porcine pancreas)-mediated drug degradation at 100 uM measured after 3 hrs by MALDI-TOF-MS analysis
[8] = molecular target: Growth/differentiation factor 8 (Homo sapiens) (UniProt O14793); assay: Inactivation of human recombinant Myostatin expressed in Escherichia coli cells at 3 nM incubated with luciferase reporter transfected HEK293 cells for 4 hrs by luciferase reporter gene assay
[9] = molecular target: Amyloid-beta precursor protein (Homo sapiens) (UniProt P05067); assay: Photo-oxygenation of human Amyloid beta (1 to 42) assessed as oxygen adduct formation at 3 uM measured after photoirradiation for 30 mins using LED by MALDI-TOF-MS analysis
Chain of Amyloid-beta precursor protein (Homo sapiens) (P05067 whole entry): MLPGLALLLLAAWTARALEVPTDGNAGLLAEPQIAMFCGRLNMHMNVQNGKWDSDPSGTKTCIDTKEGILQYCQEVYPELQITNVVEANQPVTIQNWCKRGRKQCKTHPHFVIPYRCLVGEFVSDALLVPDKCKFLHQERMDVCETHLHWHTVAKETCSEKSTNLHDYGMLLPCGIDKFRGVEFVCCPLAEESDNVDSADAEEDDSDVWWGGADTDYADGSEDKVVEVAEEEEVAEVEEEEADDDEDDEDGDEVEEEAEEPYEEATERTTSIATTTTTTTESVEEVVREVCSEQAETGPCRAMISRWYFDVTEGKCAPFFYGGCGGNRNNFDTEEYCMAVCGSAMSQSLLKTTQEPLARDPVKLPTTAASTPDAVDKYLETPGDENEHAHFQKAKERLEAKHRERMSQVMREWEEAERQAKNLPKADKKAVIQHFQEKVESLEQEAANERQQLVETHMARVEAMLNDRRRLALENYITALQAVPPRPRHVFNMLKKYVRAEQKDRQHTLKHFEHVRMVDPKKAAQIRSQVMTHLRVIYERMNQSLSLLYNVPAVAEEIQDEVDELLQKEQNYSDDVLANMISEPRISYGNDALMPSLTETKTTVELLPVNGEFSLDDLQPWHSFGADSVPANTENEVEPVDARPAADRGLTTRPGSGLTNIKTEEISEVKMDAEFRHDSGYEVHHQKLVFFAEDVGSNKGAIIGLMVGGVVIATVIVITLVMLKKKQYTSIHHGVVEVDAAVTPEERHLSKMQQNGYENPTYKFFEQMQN
Outline: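 Aβ1-42 formed in situ from isopeptide stock (250 μM in 0.1% TFA, ultracentrifuged), diluted to 20 μM in 10 mM phosphate, pH 7.4. Functionalized peptide (final 3 μM) or methylene blue (final 1 μM) added. Irradiated with 730 nm LED (14 mW, 3–5 cm) at room temperature. Reduced with 50 mM DTT (37 °C, 0.5 h), Lys-C digested (1/20 w/w, 37 °C, 2.5 h), desalted, analysed by MALDI-TOF MS.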

[10] = tested on: chymotrypsin (Bos taurus); assay: Stability of the compound assessed as chymotrypsin (bovine pancreas)-mediated drug degradation at 100 uM measured after 3 hrs by MALDI-TOF-MS analysis

CC[C@@H](C)[C@@H](NC(=O)[C@@H](CCCNC(=N)N)NC(=O)[C@@H](CCc1ccccc1)NC(=O)[C@H](NC(=O)[C@@H](CCCCN)NC(=O)[C@H](NC(=O)[C@@H](CCCNC(=N)N)NC(=O)[C@H](NC(=O)[C@@H](Cc1ccc2ccccc2c1)NC(=O)[C@@H](CCCNC(=N)N)NC(=O)[C@@H](CCCCN)NC(=O)[C@H](NC(=O)[C@@H](CCCNC(=N)N)NC(=O)[C@@H](CC(C)C)NC(=O)CCc1cn(CCN2CCCc3cc(/C=C/C4=C(Br)C(/C=C/c5cc6c7c(c5)CCCN7CCC6)=[O+][B-](F)(C(F)(F)F)O4)ccc32)nn1)C1CCCCC1)[C@H](C)CC)C1CCCCC1)[C@H](C)CC)C(=O)N[C@H](Cc1ccc(O)cc1)C(=O)N[C@H](CCc1ccccc1)C(N)=O (stereo not given in full)
Activity [1]: Non-Toxic | Activity [2]: Active | IC50 [3]: 0.89 nM | Activity [4]: 41% | Activity [5]: Active | Activity [6]: inactive | Stability [7]: Stable | inhibition [8]: inactive | Activity [9]: inactive | Stability [10]: Stable
